From PubChem BioAssay
A selection: hits, their analogues and other compounds. The true share with any hit is near 2.3%.
TRPC6 inh – mouse TRPC6 channel inhibitors, primary screen, cell-based, HEK293, membrane potential dye; Short transient receptor potential channel 6 (Mus musculus), Q61143; ACh-evoked depolarization; hits give low values; B-score at 10 µM; 1.1% of 310,000 active; AID 2553, 2010;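 active means B-score under library mean minus 3 SD, initial fluorescence not abnormally high, positive integrated signal ratio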;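 further: B-score derived from integrated fluorescence ratio over the kinetic read; more negative B-score means stronger inhibition of depolarization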
Target sequence (Q61143 whole entry, looked up): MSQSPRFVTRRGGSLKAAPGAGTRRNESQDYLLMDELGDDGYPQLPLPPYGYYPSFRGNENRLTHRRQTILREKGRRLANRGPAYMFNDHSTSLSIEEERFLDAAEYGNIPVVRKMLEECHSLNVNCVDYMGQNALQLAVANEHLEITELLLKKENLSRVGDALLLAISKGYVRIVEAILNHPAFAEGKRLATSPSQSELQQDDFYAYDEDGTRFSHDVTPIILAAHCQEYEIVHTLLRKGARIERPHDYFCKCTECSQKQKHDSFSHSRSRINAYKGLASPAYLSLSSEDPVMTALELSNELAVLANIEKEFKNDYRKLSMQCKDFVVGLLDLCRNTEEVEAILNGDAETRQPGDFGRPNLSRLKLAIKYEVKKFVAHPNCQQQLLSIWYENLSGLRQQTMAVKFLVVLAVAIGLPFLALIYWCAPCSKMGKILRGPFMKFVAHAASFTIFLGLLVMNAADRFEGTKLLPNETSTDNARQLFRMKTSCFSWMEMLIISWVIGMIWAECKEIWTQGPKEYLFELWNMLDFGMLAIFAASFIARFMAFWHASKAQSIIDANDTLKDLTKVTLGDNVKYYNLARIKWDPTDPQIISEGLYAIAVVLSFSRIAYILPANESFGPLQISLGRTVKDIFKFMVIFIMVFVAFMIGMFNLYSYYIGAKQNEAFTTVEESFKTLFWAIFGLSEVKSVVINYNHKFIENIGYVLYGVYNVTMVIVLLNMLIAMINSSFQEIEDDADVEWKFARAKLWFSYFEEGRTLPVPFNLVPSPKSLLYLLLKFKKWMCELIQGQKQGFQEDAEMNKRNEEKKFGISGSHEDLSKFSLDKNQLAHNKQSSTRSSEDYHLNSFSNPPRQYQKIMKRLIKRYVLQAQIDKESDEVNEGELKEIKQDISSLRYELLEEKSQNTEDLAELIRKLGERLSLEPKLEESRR
TRPC6 activator – mouse TRPC6 channel activators, primary screen, cell-based, HEK293, membrane potential dye. AID 2550, 2010. B-score at 10 µM. 0.13% of 310,000 active. Short transient receptor potential channel 6 (Mus musculus), Q61143. HEK293-TRPC6 membrane potential dye fluorescence; hits give high values;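 active means B-score of the integrated fluorescence ratio above library mean plus 3 SD, and starting fluorescence ratio within library mean plus 5 SD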;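 further: higher score means more depolarization so channel activation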
TRPC4 block – inhibitors of mouse TRPC4 channel, primary screen, Fluo4 calcium, HEK293 TRPC4beta/mu-opioid cells; Short transient receptor potential channel 4 (Mus musculus), Q9QUQ5; 0.39% of 300,000 active; B-score at 10 µM; DAMGO-evoked Fluo4 calcium flux; hits give low values;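 active means B-score over 3 SD under the library average, no early fluorescence shift, positive overall ratio signal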
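Assay system – HEK293 line stably carrying TRPC4beta and mu-opioid receptor · Doses – single dose · Detection – Fluo4 calcium-dye fluorescence, kinetic read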
TRPC4 act – activators of mouse TRPC4 channel, primary screen, Fluo4 calcium, HEK293 TRPC4beta/mu-opioid cells; Short transient receptor potential channel 4 (Mus musculus), Q9QUQ5; Fluo4 calcium fluorescence; hits give high values; B-score at 10 µM; 0.49% of 310,000 active; AID 2237, 2010;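 active means B-score above 5 SD of library B-scores, and initial fluorescence ratio not above library mean plus 5 SD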;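 further: positive B-score marks a calcium rise read as TRPC4 activation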
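System: HEK293 cells stably co-expressing mouse TRPC4beta and mu-opioid receptor; Schedule: Fluo4 dye loading 45 min at room temperature, 110 s recording; Detection: Fluo4 fluorescence, kinetic; Evaluation: B-scored integrated calcium fluorescence ratio; Controls: buffer (low) and maximal DAMGO (high).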
TRPC4 PAM – positive allosteric modulators of TRPC4, primary screen, cell-based, mouse TRPC4beta, HEK293 mu-opioid, Fluo-4 calcium. DAMGO EC20, Fluo-4 Ca2+ flux; hits give high values. 0.42% of 310,000 active. B-score at 10 µM;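 active means B-score of calcium response area above 5 SD of library B-scores, with initial fluorescence ratio within 5 SD of library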
TRPC4 sel inh 2 – second selectivity test of TRPC6 inhibitors: effect on mouse TRPC4 | AID 2776 | HEK293 TRPC4/MOR, membrane potential dye fluorescence; channel activated by saturating DAMGO dose | shares compounds with TRPC6 inh | inhibition, % at 10 µM | 42% of 920 active;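 active means compounds whose fluorescence signal differed from control wells by over 3 SD, either direction, in both duplicate plates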
TRPC4 spec – mouse TRPC4 modulation by TRPC6 hits, confirmation, selectivity assay for TRPC6 inhibitor project, cell-based, HEK293 TRPC4/mu-opioid, membrane potential dye; shares compounds with TRPC6 inh; membrane potential fluorescence; activity change, negative = inhibition, % at 10 µM; 61% of 920 active; AID 2777, 2010;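 active means rise or fall in signal beyond 3 SD of buffer-only wells in both replicate plates, either sign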;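 further: integrated kinetic ratio of fluorescence range over baseline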
HEK293 MPD ctr 2-1 – nonspecific membrane potential effects, parental HEK293, confirmation, counter-screen for TRPC6 inhibitor project, cell-based, second counter screen; AID 2779, 2010; parental HEK293 membrane potential dye fluorescence; maximal acetylcholine challenge after compound addition; signal change vs control, % at 10 µM; shares compounds with TRPC6 inh; 31% of 920 active;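 active means membrane potential signal moving either way by over 3 SD of the maximum-effect control, in both duplicate plates, meaning non-specific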
HEK293 MPD ctr-1 – membrane potential modulation in parental HEK293, confirmation, counter-screen for TRPC6 inhibitor project, cell-based | 60% of 920 active | membrane potential signal change, % at 10 µM | shares compounds with TRPC6 inh | parental HEK293 membrane potential dye fluorescence;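 active means membrane potential signal shifting up or down by more than 3 SD of buffer-only wells, on both duplicate plates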
HEK293 MPD ctr-2 – parental HEK293 membrane potential modulation, confirmation, counter-screen for TRPC6 modulator project, cell-based. shares compounds with TRPC6 inh. membrane potential dye fluorescence. membrane potential signal change, % at 10 µM. 51% of 2,400 active. AID 488924, 2010;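 active means membrane potential signal moves up or down beyond 5 SD from buffer-only wells, on both duplicate plates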
HEK293 MPD ctr 2-2 – parental HEK293 nonspecific activity of TRPC6 modulators, second screen; shares compounds with TRPC6 inh; membrane potential dye fluorescence; after compound, maximal acetylcholine stimulation; inhibition, % at 10 µM; 14% of 2,400 active; AID 488926;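 active means membrane potential signal drops by more than 5 SD from the mean control signal, in both duplicate plates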
TRPC4/MOR mod – TRPC4 modulation by TRPC6 hit compounds, confirmation, selectivity assay for TRPC6 modulator project, cell-based, HEK293 TRPC4/mu-opioid, membrane potential dye, mouse; AID 488927, 2010; percent change from control (negative = decrease, positive = increase), % at 10 µM; membrane potential fluorescence; 69% of 2,400 active; shares compounds with TRPC6 inh;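 active means membrane potential signal moved up or down beyond 5 SD of buffer control wells, in both duplicate plates, actives on both sides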
TRPC4/MOR inh 2 – mouse TRPC4 off-target activity of TRPC6 modulators, second screen; inhibition, % at 10 µM; shares compounds with TRPC6 inh; 55% of 2,400 active; HEK293 TRPC4/mu-opioid, membrane potential dye fluorescence; stimulated with maximal-effect DAMGO;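 active means drop in membrane potential signal beyond 5 SD of the control wells in both duplicate plates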;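 further: TRPC4 counter screen for TRPC6 hits run under conditions tuned for TRPC6 not TRPC4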
TRPC6 inh conf – mouse TRPC6 channel inhibitors, confirmation, HEK293 cells, membrane potential dye, duplicate | ACh-evoked depolarization | inhibition, % at 10 µM | 43% of 3,300 active | shares compounds with TRPC6 inh;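 active means fluorescence ratio falls more than 5 SD below the full-stimulation control mean, in both duplicate runs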;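 further: integrated fluorescence ratio of peak minus minimum over baseline after agonist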
TRPC6 act conf – mouse TRPC6 channel activators, confirmation, HEK293 cells, membrane potential dye, duplicate. shares compounds with TRPC6 inh. HEK293-TRPC6 membrane potential dye fluorescence, FDSS. activation, % at 10 µM. 11% of 2,800 active. AID 488961, 2010;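 active means ratio signal rise beyond 5 SD above unstimulated control wells' mean, seen in both duplicate runs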
A number is an active result.

Results for O=c1c2ccccc2[nH]c(=S)n1CCCN1CCC(Cc2ccccc2)CC1 ?
TRPC6 inh: -5.91; TRPC6 activator: inactive; TRPC4 block: inactive; TRPC4 act: inactive; TRPC4 PAM: inactive; HEK293 MPD ctr-2: inactive; HEK293 MPD ctr 2-2: inactive; TRPC4/MOR mod: -10.5%; TRPC4/MOR inh 2: 79.5%; TRPC6 inh conf: 56.5%; TRPC6 act conf: inactive

What do the screens show for `COc1ccc(C(=O)C2CCCN(Cc3cc(C)c(O)c(C)c3)C2)c(OC)c1` (stereo not drawn)?
TRPC6 inh: inactive; TRPC6 activator: inactive; TRPC4 block: inactive; TRPC4 act: inactive; TRPC4 PAM: inactive

Results for Cc1ccc(C(=O)Nc2cccc(N(C)S(C)(=O)=O)c2)cc1S(=O)(=O)Nc1ccccc1 ?
TRPC6 inh: -7.7; TRPC6 activator: inactive; TRPC4 block: inactive; TRPC4 act: inactive; TRPC4 PAM: inactive; TRPC4 sel inh 2: inactive; TRPC4 spec: inactive; HEK293 MPD ctr 2-1: inactive; HEK293 MPD ctr-1: inactive; TRPC6 inh conf: inactive; TRPC6 act conf: inactive

What do the screens show for `COc1ccc(C2/C(=C(\O)c3ccc4c(c3)OCCO4)C(=O)C(=O)N2Cc2cccnc2)cc1` (stereo not drawn)?
TRPC6 inh: inactive; TRPC6 activator: inactive; TRPC4 block: inactive; TRPC4 act: inactive; TRPC4 PAM: inactive

What do the screens show for `CC(C)Cc1nc(N2CCN(C(=O)c3ccco3)CC2)c(C#N)c2c1CCCC2`?
TRPC6 inh: inactive; TRPC6 activator: inactive; TRPC4 block: inactive; TRPC4 act: inactive; TRPC4 PAM: inactive

How did COC(=O)C1=NN(C(=O)c2ccc(C)cc2)C(O)(c2ccc(Cl)cc2)C1 (stereo not drawn) do in these assays?
TRPC6 inh: -6.6; TRPC6 activator: 34; TRPC4 block: inactive; TRPC4 act: 102; TRPC4 PAM: inactive; HEK293 MPD ctr-2: 421%; HEK293 MPD ctr 2-2: inactive; TRPC4/MOR mod: 82%; TRPC4/MOR inh 2: inactive; TRPC6 inh conf: 77%; TRPC6 act conf: 298%

What do the screens show for `COc1ccc(C(=O)COC(=O)c2c(-c3ccccc3)noc2C)c(OC)c1`?
TRPC6 inh: inactive; TRPC6 activator: inactive; TRPC4 block: inactive; TRPC4 act: inactive; TRPC4 PAM: inactive

How did O=C(CCN1C(=O)/C(=C/c2ccccc2Cl)SC1=S)NC1C=CS(=O)(=O)C1 (stereo not drawn) do in these assays?
TRPC6 inh: inactive; TRPC6 activator: inactive; TRPC4 block: inactive; TRPC4 act: inactive; TRPC4 PAM: inactive

How did CCN1CCN(CCn2c(=S)[nH]c3ccccc3c2=O)CC1 do in these assays?
TRPC6 inh: -6.33; TRPC6 activator: inactive; TRPC4 block: inactive; TRPC4 act: inactive; TRPC4 PAM: inactive; HEK293 MPD ctr-2: inactive; HEK293 MPD ctr 2-2: inactive; TRPC4/MOR mod: inactive; TRPC4/MOR inh 2: inactive; TRPC6 inh conf: 41.0%; TRPC6 act conf: inactive

How did Cc1ccc(S(=O)(=O)CC(=O)c2ccc3c(c2)OCCO3)cc1 do in these assays?
TRPC6 inh: inactive; TRPC6 activator: inactive; TRPC4 block: inactive; TRPC4 act: inactive; TRPC4 PAM: inactive

What do the screens show for `OCCN(CC#CC(O)(c1ccccc1)C1CCCCC1)CCO` (stereo not drawn)?
TRPC6 inh: inactive; TRPC6 activator: inactive; TRPC4 block: inactive; TRPC4 act: inactive; TRPC4 PAM: inactive

How did COc1ccc(C(=O)c2coc3ccc(O)c(CN4CCCCC4)c23)cc1 do in these assays?
TRPC6 inh: -8.8; TRPC6 activator: inactive; TRPC4 block: inactive; TRPC4 act: inactive; TRPC4 PAM: inactive; TRPC4 sel inh 2: 40%; TRPC4 spec: inactive; HEK293 MPD ctr 2-1: inactive; HEK293 MPD ctr-1: 1.5%; TRPC6 inh conf: inactive; TRPC6 act conf: inactive

Results for CCOc1cc(N2CCOCC2)c(OCC)cc1NC(=O)CN1CCN(Cc2ccc3c(c2)OCO3)CC1 ?
TRPC6 inh: inactive; TRPC6 activator: inactive; TRPC4 block: inactive; TRPC4 act: inactive; TRPC4 PAM: inactive

What do the screens show for `Cc1ccc[n+](CC(=O)c2cc3ccccc3oc2=O)c1`?
TRPC6 inh: -6.5; TRPC6 activator: inactive; TRPC4 block: inactive; TRPC4 act: inactive; TRPC4 PAM: inactive; HEK293 MPD ctr-2: -76%; HEK293 MPD ctr 2-2: inactive; TRPC4/MOR mod: -22%; TRPC4/MOR inh 2: inactive; TRPC6 inh conf: 70%; TRPC6 act conf: inactive
